Measurements as given in ChEMBL document CHEMBL1138590, “Discovery of novel dihydro-9,10-ethano-anthracene carboxamides as glucocorticoid receptor modulators” (Bioorg Med Chem Lett, 2009).

Key:
Progesterone receptor = molecular target: T1, Progesterone receptor (Homo sapiens, UniProt P06401); assay: Displacement of […] from progesterone receptor by fluorescence polarization assay
T1 sequence (P06401 whole entry): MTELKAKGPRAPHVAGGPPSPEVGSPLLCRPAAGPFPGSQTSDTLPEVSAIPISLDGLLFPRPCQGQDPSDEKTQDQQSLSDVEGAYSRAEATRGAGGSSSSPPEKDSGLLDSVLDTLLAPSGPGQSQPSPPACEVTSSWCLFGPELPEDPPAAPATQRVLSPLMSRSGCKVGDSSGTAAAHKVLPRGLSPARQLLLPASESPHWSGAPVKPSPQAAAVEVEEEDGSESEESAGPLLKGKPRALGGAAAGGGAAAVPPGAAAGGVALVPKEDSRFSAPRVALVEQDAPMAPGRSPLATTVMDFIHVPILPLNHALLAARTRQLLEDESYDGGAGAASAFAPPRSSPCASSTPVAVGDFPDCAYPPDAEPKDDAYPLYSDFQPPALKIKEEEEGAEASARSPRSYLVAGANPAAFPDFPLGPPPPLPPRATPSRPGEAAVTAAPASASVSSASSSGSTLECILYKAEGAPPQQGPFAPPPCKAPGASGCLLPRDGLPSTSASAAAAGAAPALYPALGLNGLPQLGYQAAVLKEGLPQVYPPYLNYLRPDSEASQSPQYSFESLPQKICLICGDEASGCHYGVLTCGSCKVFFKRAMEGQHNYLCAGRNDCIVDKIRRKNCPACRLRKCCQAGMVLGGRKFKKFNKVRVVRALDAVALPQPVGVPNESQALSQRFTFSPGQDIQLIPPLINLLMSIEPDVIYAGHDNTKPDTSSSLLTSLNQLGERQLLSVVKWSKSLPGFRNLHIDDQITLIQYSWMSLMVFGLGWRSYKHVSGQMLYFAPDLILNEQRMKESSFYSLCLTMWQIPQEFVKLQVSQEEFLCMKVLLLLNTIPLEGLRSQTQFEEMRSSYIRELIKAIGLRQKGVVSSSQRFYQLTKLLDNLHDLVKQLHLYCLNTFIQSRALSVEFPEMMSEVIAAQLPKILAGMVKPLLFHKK
Summary of the method: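 Fluorescence polarization competition binding: the test compound competes with a fluorescently labelled ligand for binding to the full-length receptor or its ligand-binding domain. IC50 is fitted from the polarization signal with a four-parameter logistic equation. Ki is derived by Cheng–Prusoff, Ki = IC50/(1 + ligand concentration/Kd). Values are means of duplicate experiments.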

[1] = molecular target: T2, Mineralocorticoid receptor (Homo sapiens) (UniProt P08235); assay: Antagonist activity at mineralocorticoid receptor in human A549 cells assessed as inhibition of 1.25 nM aldosterone-induced effect at 0.1 uM; assay type: functional, cell-based
T2 sequence (whole entry): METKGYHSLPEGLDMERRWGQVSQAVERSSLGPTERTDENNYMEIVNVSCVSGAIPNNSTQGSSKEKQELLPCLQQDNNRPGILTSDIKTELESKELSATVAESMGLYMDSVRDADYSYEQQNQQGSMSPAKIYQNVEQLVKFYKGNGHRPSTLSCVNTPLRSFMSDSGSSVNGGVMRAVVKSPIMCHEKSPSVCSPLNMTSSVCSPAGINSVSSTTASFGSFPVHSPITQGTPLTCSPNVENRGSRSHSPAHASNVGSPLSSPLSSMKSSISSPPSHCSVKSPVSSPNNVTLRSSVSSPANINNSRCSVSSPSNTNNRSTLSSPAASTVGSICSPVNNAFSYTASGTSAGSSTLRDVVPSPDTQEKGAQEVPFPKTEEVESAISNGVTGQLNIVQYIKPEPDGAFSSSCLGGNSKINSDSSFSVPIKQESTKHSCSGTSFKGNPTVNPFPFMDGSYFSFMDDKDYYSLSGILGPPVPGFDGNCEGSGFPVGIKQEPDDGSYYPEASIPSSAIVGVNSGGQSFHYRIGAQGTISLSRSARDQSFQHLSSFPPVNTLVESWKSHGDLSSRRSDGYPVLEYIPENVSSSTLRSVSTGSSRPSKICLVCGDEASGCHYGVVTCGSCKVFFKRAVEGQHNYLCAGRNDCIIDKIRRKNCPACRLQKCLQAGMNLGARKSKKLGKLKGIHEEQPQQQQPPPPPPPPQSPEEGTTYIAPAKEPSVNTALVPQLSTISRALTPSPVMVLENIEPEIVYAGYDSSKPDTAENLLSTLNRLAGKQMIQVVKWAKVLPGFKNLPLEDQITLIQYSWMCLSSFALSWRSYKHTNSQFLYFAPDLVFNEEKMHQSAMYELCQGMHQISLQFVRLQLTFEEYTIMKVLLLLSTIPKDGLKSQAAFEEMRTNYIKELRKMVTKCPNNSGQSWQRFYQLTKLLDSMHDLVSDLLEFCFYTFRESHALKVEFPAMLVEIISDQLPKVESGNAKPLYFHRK

Androgen receptor = molecular target: T3, Androgen receptor (Homo sapiens, UniProt P10275); assay: Displacement of fluorescently labeled ligand from androgen receptor by fluorescence polarization assay
T3 sequence (P10275 whole entry): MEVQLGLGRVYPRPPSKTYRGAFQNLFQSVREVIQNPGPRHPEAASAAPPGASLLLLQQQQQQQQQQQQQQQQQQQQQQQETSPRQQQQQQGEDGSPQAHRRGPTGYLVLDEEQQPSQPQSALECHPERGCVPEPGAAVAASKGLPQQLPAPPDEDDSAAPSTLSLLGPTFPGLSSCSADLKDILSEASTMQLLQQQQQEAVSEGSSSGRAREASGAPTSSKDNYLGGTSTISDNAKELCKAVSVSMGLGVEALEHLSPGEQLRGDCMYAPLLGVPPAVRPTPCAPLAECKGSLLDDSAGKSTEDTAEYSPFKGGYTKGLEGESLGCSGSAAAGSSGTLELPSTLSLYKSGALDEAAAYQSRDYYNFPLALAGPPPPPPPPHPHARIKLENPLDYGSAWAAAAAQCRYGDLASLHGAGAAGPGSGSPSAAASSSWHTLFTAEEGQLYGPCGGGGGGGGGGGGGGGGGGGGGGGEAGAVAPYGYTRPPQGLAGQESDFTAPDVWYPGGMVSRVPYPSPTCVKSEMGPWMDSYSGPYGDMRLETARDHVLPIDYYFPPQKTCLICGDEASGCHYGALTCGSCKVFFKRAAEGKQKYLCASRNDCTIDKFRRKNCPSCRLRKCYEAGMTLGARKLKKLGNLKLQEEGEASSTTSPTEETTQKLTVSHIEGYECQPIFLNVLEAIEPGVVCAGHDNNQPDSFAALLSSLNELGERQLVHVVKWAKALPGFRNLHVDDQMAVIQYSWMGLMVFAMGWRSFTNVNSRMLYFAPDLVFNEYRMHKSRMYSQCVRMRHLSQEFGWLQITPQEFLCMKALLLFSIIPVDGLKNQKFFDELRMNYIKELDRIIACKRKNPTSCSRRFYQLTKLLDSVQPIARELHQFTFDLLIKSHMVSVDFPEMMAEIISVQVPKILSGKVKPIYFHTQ

SMILES	Ki (Progesterone receptor) [nM]	inhibition [1] [%]	Ki (Androgen receptor) [nM]
C[C@@]1(C(=O)Nc2nccs2)CC2c3ccccc3C1c1ccccc12	147	3	7400
C[C@@]1(C(=O)Nc2nccs2)CC2(C#N)c3ccccc3C1c1ccccc12	34	47	> 10000
